Test results taken from publication PMC8248332 (Chembiochem, 2021).
pKd: −log10 of the molar value. Square brackets hold non-standard residues; d marks the D form. Peptide text beside a SMILES is read from it. pS = N[C@@H](COP(=O)(O)O)C(=O)O

Columns and labels:
14‐3‐3σ = molecular target: T1, 14‐3‐3σ (Homo sapiens, UniProt P31947); assay: Isothermal titration calorimetry; assay type: binding; settings: dissolved CRaf (1 mM) into 14‐3‐3σ (50 μM), HEPES 25 mM pH 7.4, 25 °C
T1 sequence (P31947 1-248): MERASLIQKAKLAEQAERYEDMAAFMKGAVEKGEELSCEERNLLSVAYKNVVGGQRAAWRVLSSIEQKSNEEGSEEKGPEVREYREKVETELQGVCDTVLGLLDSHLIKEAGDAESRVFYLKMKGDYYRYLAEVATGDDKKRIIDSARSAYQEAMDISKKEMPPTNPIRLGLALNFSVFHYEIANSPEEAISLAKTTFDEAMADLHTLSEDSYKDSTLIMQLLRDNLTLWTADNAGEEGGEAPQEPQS
How it was run: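 14-3-3σ purified by size-exclusion chromatography (20 mM Tris-HCl pH 7.5, 150 mM NaCl, 2 mM DTT), then dialysed into 25 mM HEPES pH 7.4. Cell held 300 μL protein. First injection 0.4 μL, mixing time 0.8 s, 180 s between injections. Enthalpy per injection versus peptide:protein molar ratio fitted sigmoidally; inflection point gives N, slope there gives KD.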

14‐3‐3ζ = settings: CRaf and the isomer 14‐3‐3ζ; Molzan et al.; cited from earlier work

binding ratio from ITC (peptide/protein), N (14‐3‐3σ): 0.84±0.01
SMILES: CC(C)C[C@H](NC(=O)[C@H](CO)NC(=O)CNC(=O)[C@H](CCC(=O)O)NC(=O)[C@H](CO)NC(=O)[C@H](CS)NC(=O)[C@@H]1CCCN1C(=O)[C@H](CO)NC(=O)[C@H](CO)NC(=O)[C@@H](NC(=O)[C@H](CC(N)=O)NC(=O)[C@H](Cc1ccccc1)NC(=O)[C@@H](NC(=O)[C@H](Cc1ccccc1)NC(=O)[C@H](C)NC(=O)[C@H](Cc1c[nH]cn1)NC(=O)[C@@H]1CCCN1C(=O)[C@@H](NC(=O)[C@H](COP(=O)(O)O)NC(=O)[C@H](Cc1ccc(O)cc1)NC(=O)[C@H](CCCNC(=N)N)NC(=O)[C@H](Cc1c[nH]cn1)NC(=O)[C@@H](N)CCC(N)=O)[C@@H](C)O)[C@@H](C)O)[C@@H](C)O)C(=O)N[C@@H](CO)C(=O)N[C@@H](CCC(N)=O)C(=O)N[C@@H](CCCNC(=N)N)C(=O)N[C@@H](CCC(N)=O)C(=O)N[C@@H](CCCNC(=N)N)C(=O)N[C@@H](CO)C(=O)N[C@H](C(=O)N[C@@H](COP(=O)(O)O)C(=O)N[C@H](C(=O)N1CCC[C@H]1C(=O)N[C@@H](CC(N)=O)C(=O)N[C@H](C(=O)N[C@@H](Cc1c[nH]cn1)C(N)=O)C(C)C)[C@@H](C)O)[C@@H](C)O [CRaf] (H-QHRY[pS]TPHAFTFNTSSPCSEGSLSQRQRST[pS]TPNVH-NH2)
pKd (14‐3‐3ζ): 7.10
